# From ChEMBL document CHEMBL4014341, “Discovery of a Human Neuromedin U Receptor 1-Selective Hexapeptide Agonist with Enhanced Serum Stability” (J Med Chem, 2017)
# Active and inactive are the calls of the source. The rule behind the calls is not given here. Square brackets hold non-standard residues; d marks the D form. Peptide text beside a SMILES is read from it. * marks the point of attachment. Phe(4-NO2) = N[C@@H](Cc1ccc([N+](=O)[O-])cc1)C(=O)O; Phe(4-CF3) = N[C@@H](Cc1ccc(C(F)(F)F)cc1)C(=O)O; Phe(4-Br) = N[C@@H](Cc1ccc(Br)cc1)C(=O)O; Phe(4-CN) = N#Cc1ccc(C[C@H](N)C(=O)O)cc1; Phe(4-Cl) = N[C@@H](Cc1ccc(Cl)cc1)C(=O)O; αMeW = C[C@](N)(Cc1c[nH]c2ccccc12)C(=O)O; Phe(3-F) = N[C@@H](Cc1cccc(F)c1)C(=O)O; Phe(4-F) = N[C@@H](Cc1ccc(F)cc1)C(=O)O; Phe(2-F) = N[C@@H](Cc1ccccc1F)C(=O)O; Acetyl(2-thienyl) = O=C(Cc1cccs1)*
# Assays:
# [1] = target: T1, Neuromedin-U receptor 1 (Homo sapiens) (UniProt Q9HB89); assay: Agonist activity at human NMUR1 expressed in CHO cells assessed as induction of Ca2+ flux at 0.1 to 10 nM after 18 hrs by Fluo-4 AM dye based FLIPR assay relative to NMU; assay type: functional, cell-based
# T1 sequence (whole entry): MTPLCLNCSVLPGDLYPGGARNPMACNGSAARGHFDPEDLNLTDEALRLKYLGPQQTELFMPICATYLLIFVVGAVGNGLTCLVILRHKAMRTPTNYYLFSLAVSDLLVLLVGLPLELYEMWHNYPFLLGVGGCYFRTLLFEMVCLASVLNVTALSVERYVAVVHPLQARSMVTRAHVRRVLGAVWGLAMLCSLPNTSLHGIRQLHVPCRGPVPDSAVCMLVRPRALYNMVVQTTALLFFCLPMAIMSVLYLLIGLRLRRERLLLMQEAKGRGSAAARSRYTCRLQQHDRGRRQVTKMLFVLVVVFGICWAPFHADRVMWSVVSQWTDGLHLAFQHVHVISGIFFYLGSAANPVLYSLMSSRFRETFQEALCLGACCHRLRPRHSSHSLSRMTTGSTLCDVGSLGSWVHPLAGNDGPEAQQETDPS
# Summary of the method: (§1)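 Human NMUR1 or NMUR2 stably expressed in CHO cells was assayed by Fluo-4 AM (4 μM, 40 min) FLIPR calcium flux, with cells seeded 18 h before. Peptides were tested at single concentrations of 0.1, 10 or 100 nM. Maximal response is expressed as % of hNMU at 1000 nM (=100%).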
# [2] = target: Neuromedin-U receptor 2 (Homo sapiens) (UniProt Q9GZQ4); assay: Agonist activity at human NMUR2 expressed in CHO cells assessed as induction of Ca2+ flux at 0.1 to 10 nM after 18 hrs by Fluo-4 AM dye based FLIPR assay relative to NMU; assay type: functional, cell-based; summary of the method: as §1
# [3] = target: Neuromedin-U receptor 2 (Homo sapiens) (UniProt Q9GZQ4); assay: Agonist activity at human NMUR2 expressed in CHO cells assessed as induction of Ca2+ flux at 10 nM after 18 hrs by Fluo-4 AM dye based FLIPR assay relative to NMU; assay type: functional, cell-based; summary of the method: as §1
# [4] = target: T1, Neuromedin-U receptor 1 (Homo sapiens); assay: Agonist activity at human NMUR1 expressed in CHO cells assessed as induction of Ca2+ flux at 0.1 nM after 18 hrs by Fluo-4 AM dye based FLIPR assay relative to NMU; assay type: functional, cell-based; summary of the method: as §1
# [5] = MRT in Wistar rat at 1 mg, iv by LC/MS analysis; assay type: ADME, organism-based; conditions: in vivo
# [6] = Clearance in Wistar rat at 1 mg, iv up to 240 mins by LC/MS analysis; assay type: ADME, organism-based; conditions: in vivo
# [7] = AUC in Wistar rat at 1 mg, iv up to 240 mins by LC/MS analysis; assay type: ADME, organism-based; parameters: dose 1 mg, time < 4 hr, route intravenous; conditions: in vivo
# [8] = species on record: Rattus norvegicus; assay: Stability in rat serum at 1 mM at 120 mins by RP-HPLC/MS analysis
# [9] = target: Prothrombin (Homo sapiens, UniProt P00734); assay: Drug metabolism in human serum treated with (S)-2-((S)-1-((S)-2-((S)-2-((S)-3-(1H-indol-3-yl)-2-(2-(thiophen-2-yl)acetamido)propanamido)-3-(1H-indol-3-yl)-2-methylpropanamido)-5-guanidinopentanoyl)pyrrolidine-2-carboxamido)-5-guanidinopentanoic acid assessed as thrombin-mediated metabolite formation at 1 mM after 120 mins by RP-HPLC analysis; assay type: ADME; conditions: 2 h, 1000 µM
# [10] = target: Neuromedin-U receptor 2 (Homo sapiens) (UniProt Q9GZQ4); assay: Agonist activity at human NMUR2 expressed in CHO cells assessed as induction of Ca2+ flux at 0.1 uM after 18 hrs by Fluo-4 AM dye based FLIPR assay relative to NMU; assay type: functional, cell-based; summary of the method: as §1
# Sequence of Neuromedin-U receptor 2 (Homo sapiens) (Q9GZQ4 whole entry): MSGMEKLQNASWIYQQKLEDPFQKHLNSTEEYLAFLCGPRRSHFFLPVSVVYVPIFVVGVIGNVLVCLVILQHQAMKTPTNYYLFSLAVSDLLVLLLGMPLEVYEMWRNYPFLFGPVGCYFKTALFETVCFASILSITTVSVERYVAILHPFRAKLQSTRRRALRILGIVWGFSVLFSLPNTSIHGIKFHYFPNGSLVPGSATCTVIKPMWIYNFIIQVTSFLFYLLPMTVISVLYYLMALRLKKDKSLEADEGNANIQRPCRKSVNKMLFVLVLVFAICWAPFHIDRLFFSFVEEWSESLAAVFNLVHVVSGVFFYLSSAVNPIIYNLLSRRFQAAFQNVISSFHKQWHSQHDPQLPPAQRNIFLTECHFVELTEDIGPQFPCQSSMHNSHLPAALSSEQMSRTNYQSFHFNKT
Activity [1],Activity [2],Activity [3],Compound,other results
Active,Active,–,N=C(N)NCCC[C@H](NC(=O)[C@@H]1CCCN1C(=O)[C@H](CCCNC(=N)N)NC(=O)[C@H](Cc1ccccc1F)NC(=O)[C@H](Cc1c[nH]c2ccccc12)NC(=O)Cc1cccs1)C(=O)N[C@@H](CC(N)=O)C(N)=O ({Acetyl(2-thienyl)}-W[Phe(2-F)]RPRN-NH2),–
Active,Active,–,N=C(N)NCCC[C@H](NC(=O)[C@@H]1CCCN1C(=O)[C@H](CCCNC(=N)N)NC(=O)[C@H](Cc1cccc(F)c1)NC(=O)[C@H](Cc1c[nH]c2ccccc12)NC(=O)Cc1cccs1)C(=O)N[C@@H](CC(N)=O)C(N)=O ({Acetyl(2-thienyl)}-W[Phe(3-F)]RPRN-NH2),–
–,–,inactive,N=C(N)NCCC[C@H](NC(=O)[C@@H]1CCCN1C(=O)[C@H](CCCNC(=N)N)NC(=O)[C@H](Cc1ccc(Br)cc1)NC(=O)[C@H](Cc1c[nH]c2ccccc12)NC(=O)Cc1cccs1)C(=O)N[C@@H](CC(N)=O)C(N)=O ({Acetyl(2-thienyl)}-W[Phe(4-Br)]RPRN-NH2),–
–,–,inactive,N=C(N)NCCC[C@H](NC(=O)[C@@H]1CCCN1C(=O)[C@H](CCCNC(=N)N)NC(=O)[C@H](Cc1ccc(C(F)(F)F)cc1)NC(=O)[C@H](Cc1c[nH]c2ccccc12)NC(=O)Cc1cccs1)C(=O)N[C@@H](CC(N)=O)C(N)=O ({Acetyl(2-thienyl)}-W[Phe(4-CF3)]RPRN-NH2),Activity [4]: Active
–,–,inactive,N#Cc1ccc(C[C@H](NC(=O)[C@H](Cc2c[nH]c3ccccc23)NC(=O)Cc2cccs2)C(=O)N[C@@H](CCCNC(=N)N)C(=O)N2CCC[C@H]2C(=O)N[C@@H](CCCNC(=N)N)C(=O)N[C@@H](CC(N)=O)C(N)=O)cc1 ({Acetyl(2-thienyl)}-W[Phe(4-CN)]RPRN-NH2),–
–,–,Active,N=C(N)NCCC[C@H](NC(=O)[C@@H]1CCCN1C(=O)[C@H](CCCNC(=N)N)NC(=O)[C@H](Cc1ccc(Cl)cc1)NC(=O)[C@H](Cc1c[nH]c2ccccc12)NC(=O)Cc1cccs1)C(=O)N[C@@H](CC(N)=O)C(N)=O ({Acetyl(2-thienyl)}-W[Phe(4-Cl)]RPRN-NH2),–
Active,Active,–,N=C(N)NCCC[C@H](NC(=O)[C@@H]1CCCN1C(=O)[C@H](CCCNC(=N)N)NC(=O)[C@H](Cc1ccc(F)cc1)NC(=O)[C@H](Cc1c[nH]c2ccccc12)NC(=O)Cc1cccs1)C(=O)N[C@@H](CC(N)=O)C(N)=O ({Acetyl(2-thienyl)}-W[Phe(4-F)]RPRN-NH2),MRT [5]: 11.5 min; clearance [6]: 3.19 mL/min; AUC at 4 h [7]: 5300 ng·h/mL
–,–,inactive,N=C(N)NCCC[C@H](NC(=O)[C@@H]1CCCN1C(=O)[C@H](CCCNC(=N)N)NC(=O)[C@H](Cc1ccc([N+](=O)[O-])cc1)NC(=O)[C@H](Cc1c[nH]c2ccccc12)NC(=O)Cc1cccs1)C(=O)N[C@@H](CC(N)=O)C(N)=O ({Acetyl(2-thienyl)}-W[Phe(4-NO2)]RPRN-NH2),–
Active,–,–,C[C@@](Cc1c[nH]c2ccccc12)(NC(=O)[C@H](Cc1c[nH]c2ccccc12)NC(=O)Cc1cccs1)C(=O)N[C@@H](CCCNC(=N)N)C(=O)N1CCC[C@H]1C(=O)N[C@@H](CCCNC(=N)N)C(=O)O ({Acetyl(2-thienyl)}-W[αMeW]RPR-OH),"remaining at 2 h, 1000 µM [8]: 101%; Drug metabolism [9]: Metabolite_Detected; Activity [10]: inactive"
